Values after ≈ are worked out from the molar mass of the structure shown.
How the values were obtained:
[1] = tested on: Trichoderma viride; assay: Antifungal activity against Trichoderma viride IAM 5061 after 72 hrs by serial dilution method; type: functional; conditions: IAM 5061, 72 h
Outline: (§1)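 Fungi were kept on malt agar at 4 °C and sub-cultured monthly. Spores were washed off the agar with sterile 0.85% saline containing 0.1% Tween 80 (v/v). Modified microdilution in 96-well plates. MIC is the lowest concentration with no visible growth under the binocular microscope. Inoculum checked on malt agar for contamination and validity.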

[2] = tested on: Aspergillus fumigatus; assay: Antifungal activity against Aspergillus fumigatus plant isolate after 72 hrs by serial sub-cultivation method
[3] = tested on: Proteus mirabilis; assay: Antibacterial activity against Proteus mirabilis after 72 hrs by serial sub-cultivation method; type: functional
Outline: (§2)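 MBC was found by serial sub-cultivation of 2 µl from the MIC wells into plates holding 100 µl broth per well, then incubation for 72 h. MBC is the lowest concentration with no visible growth, i.e. 99.5% killing of the original inoculum. Bacterial inoculum was 1.0 × 10^4 cfu per well in LB broth. Duplicate, repeated three times.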

[4] = tested on: Escherichia coli; assay: Antibacterial activity against Escherichia coli ATCC 35210 after 24 hrs; type: functional; conditions: ATCC 35210, 24 h
Outline: (§3)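 Broth microdilution MIC in 96-well plates. Compounds in LB broth with bacterial inoculum of 1.0 × 10^4 cfu per well, from suspensions adjusted with sterile saline to 1.0 × 10⁵ CFU/ml. Incubated 24 h at […] as printed. MIC taken as the lowest concentration with no visible growth under the binocular microscope. OD at 655 nm also read against blank. Streptomycin and ampicillin as positive controls. Duplicate, repeated three times.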

[5] = tested on: Listeria monocytogenes; assay: Antibacterial activity against Listeria monocytogenes NCTC 7973 after 24 hrs; type: functional; conditions: NCTC 7973, 24 h; outline: as §3
[6] = tested on: Bacillus cereus; assay: Antibacterial activity against Bacillus cereus clinical isolate after 24 hrs; type: functional; outline: as §3
[7] = tested on: Aspergillus fumigatus; assay: Antifungal activity against Aspergillus fumigatus plant isolate after 72 hrs by serial dilution method
[8] = tested on: Penicillium ochrochloron; assay: Antifungal activity against Penicillium ochrochloron ATCC 9112 after 72 hrs by serial sub-cultivation method; type: functional; conditions: ATCC 9112, 72 h
Outline: (§4)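 MFC was found by serial sub-cultivation of 2 µl into plates holding 100 µl broth per well, then incubation 72 h at 28 °C. MFC is the lowest concentration with no visible growth, taken as 99.5% killing of the original inoculum. Spore inocula came from malt agar cultures washed with 0.85% saline and 0.1% Tween 80.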

[9] = tested on: Listeria monocytogenes; assay: Antibacterial activity against Listeria monocytogenes NCTC 7973 after 72 hrs by serial sub-cultivation method; type: functional; conditions: NCTC 7973, 72 h; outline: as §2
[10] = tested on: Penicillium ochrochloron; assay: Antifungal activity against Penicillium ochrochloron ATCC 9112 after 72 hrs by serial dilution method; type: functional; conditions: ATCC 9112, 72 h; outline: as §1
[11] = tested on: Talaromyces funiculosus; assay: Antifungal activity against Penicillium funiculosum ATCC 36839 after 72 hrs by serial sub-cultivation method; type: functional; conditions: ATCC 36839, 72 h; outline: as §4
[12] = tested on: Escherichia coli; assay: Antibacterial activity against Escherichia coli ATCC 35210 after 72 hrs by serial sub-cultivation method; type: functional; conditions: ATCC 35210, 72 h; outline: as §2
[13] = tested on: Fulvia fulva; assay: Antifungal activity against Fulvia fulva TK 5318 after 72 hrs by serial dilution method; type: functional; conditions: TK 5318, 72 h; outline: as §1
[14] = tested on: Proteus mirabilis; assay: Antibacterial activity against Proteus mirabilis after 24 hrs; type: functional; outline: as §3
[15] = tested on: Aspergillus versicolor; assay: Antifungal activity against Aspergillus versicolor ATCC 11730 after 72 hrs by serial sub-cultivation method; type: functional; conditions: ATCC 11730, 72 h; outline: as §4
[16] = tested on: Pseudomonas aeruginosa; assay: Antibacterial activity against Pseudomonas aeruginosa ATCC 27853 after 24 hrs; type: functional; conditions: ATCC 27853, 24 h; outline: as §3
[17] = tested on: Salmonella typhimurium; assay: Antibacterial activity against Salmonella Typhimurium ATCC 13311 after 72 hrs by serial sub-cultivation method; type: functional, Salmonella enterica subsp. enterica serovar Typhimurium; conditions: Salmonella enterica, ATCC 13311, 72 h; outline: as §2
[18] = tested on: Aspergillus niger; assay: Antifungal activity against Aspergillus niger ATCC 6275 after 72 hrs by serial sub-cultivation method; type: functional; conditions: ATCC 6275, 72 h; outline: as §4
[19] = tested on: Fulvia fulva; assay: Antifungal activity against Fulvia fulva TK 5318 after 72 hrs by serial sub-cultivation method; type: functional; conditions: TK 5318, 72 h; outline: as §4
[20] = tested on: Micrococcus flavus; assay: Antibacterial activity against Micrococcus flavus ATCC 10240 after 72 hrs by serial sub-cultivation method; type: functional; conditions: ATCC 10240, 72 h; outline: as §2
[21] = tested on: Micrococcus flavus; assay: Antibacterial activity against Micrococcus flavus ATCC 10240 after 24 hrs; type: functional; conditions: ATCC 10240, 24 h; outline: as §3
[22] = tested on: Aspergillus flavus; assay: Antifungal activity against Aspergillus flavus ATCC 9643 after 72 hrs by serial sub-cultivation method; type: functional; conditions: ATCC 9643, 72 h; outline: as §4
[23] = tested on: Bacillus cereus; assay: Antibacterial activity against Bacillus cereus clinical isolate after 72 hrs by serial sub-cultivation method; type: functional; outline: as §2
[24] = tested on: Salmonella typhimurium; assay: Antibacterial activity against Salmonella Typhimurium ATCC 13311 after 24 hrs; type: functional, Salmonella enterica subsp. enterica serovar Typhimurium; conditions: Salmonella enterica, ATCC 13311, 24 h; outline: as §3
[25] = tested on: Staphylococcus aureus; assay: Antibacterial activity against Staphylococcus aureus ATCC 6538 after 72 hrs by serial sub-cultivation method; type: functional; conditions: ATCC 6538, 72 h; outline: as §2
[26] = tested on: Trichoderma viride; assay: Antifungal activity against Trichoderma viride IAM 5061 after 72 hrs by serial sub-cultivation method; type: functional; conditions: IAM 5061, 72 h; outline: as §4
[27] = tested on: Talaromyces funiculosus; assay: Antifungal activity against Penicillium funiculosum ATCC 36839 after 72 hrs by serial dilution method; type: functional; conditions: ATCC 36839, 72 h; outline: as §1
[28] = tested on: Aspergillus niger; assay: Antifungal activity against Aspergillus niger ATCC 6275 after 72 hrs by serial dilution method; type: functional; conditions: ATCC 6275, 72 h; outline: as §1
[29] = tested on: Staphylococcus aureus; assay: Antibacterial activity against Staphylococcus aureus ATCC 6538 after 24 hrs; type: functional; conditions: ATCC 6538, 24 h; outline: as §3
[30] = tested on: Aspergillus versicolor; assay: Antifungal activity against Aspergillus versicolor ATCC 11730 after 72 hrs by serial dilution method; type: functional; conditions: ATCC 11730, 72 h; outline: as §1
[31] = tested on: Pseudomonas aeruginosa; assay: Antibacterial activity against Pseudomonas aeruginosa ATCC 27853 after 72 hrs by serial sub-cultivation method; type: functional; conditions: ATCC 27853, 72 h; outline: as §2
[32] = tested on: Aspergillus flavus; assay: Antifungal activity against Aspergillus flavus ATCC 9643 after 72 hrs by serial dilution method; type: functional; conditions: ATCC 9643, 72 h; outline: as §1

SMILES: O=C1N/C(=N/c2nc(C34CC5CC(CC(C5)C3)C4)cs2)S/C1=C\c1ccccc1[N+](=O)[O-]
- MIC [1]: 10.8 µM (≈ 5.04 µg/mL)
- MFC [2]: 21.5 µM (≈ 10 µg/mL)
- MBC [3]: 64.5 µM (≈ 30.1 µg/mL)
- MIC [4]: 21.5 µM (≈ 10 µg/mL)
- MIC [5]: 21.5 µM (≈ 10 µg/mL)
- MIC [6]: 10.8 µM (≈ 5.04 µg/mL)
- MIC [7]: 10.8 µM (≈ 5.04 µg/mL)
- MFC [8]: 21.5 µM (≈ 10 µg/mL)
- MBC [9]: 43 µM (≈ 20.1 µg/mL)
- MIC [10]: 10.8 µM (≈ 5.04 µg/mL)
- MFC [11]: 21.5 µM (≈ 10 µg/mL)
- MBC [12]: 43 µM (≈ 20.1 µg/mL)
- MIC [13]: 5.4 µM (≈ 2.52 µg/mL)
- MIC [14]: 43 µM (≈ 20.1 µg/mL)
- MFC [15]: 16.1 µM (≈ 7.51 µg/mL)
- MIC [16]: 21.5 µM (≈ 10 µg/mL)
- MBC [17]: 43 µM (≈ 20.1 µg/mL)
- MFC [18]: 21.5 µM (≈ 10 µg/mL)
- MFC [19]: 10.8 µM (≈ 5.04 µg/mL)
- MBC [20]: 43 µM (≈ 20.1 µg/mL)
- MIC [21]: 21.5 µM (≈ 10 µg/mL)
- MFC [22]: 21.5 µM (≈ 10 µg/mL)
- MBC [23]: 21.5 µM (≈ 10 µg/mL)
- MIC [24]: 21.5 µM (≈ 10 µg/mL)
- MBC [25]: 21.5 µM (≈ 10 µg/mL)
- MFC [26]: 21.5 µM (≈ 10 µg/mL)
- MIC [27]: 10.8 µM (≈ 5.04 µg/mL)
- MIC [28]: 16.1 µM (≈ 7.51 µg/mL)
- MIC [29]: 16.1 µM (≈ 7.51 µg/mL)
- MIC [30]: 10.8 µM (≈ 5.04 µg/mL)
- MBC [31]: 43 µM (≈ 20.1 µg/mL)
- MIC [32]: 16.1 µM (≈ 7.51 µg/mL)

SMILES: O=C1N/C(=N/c2nc(C34CC5CC(CC(C5)C3)C4)cs2)S/C1=C\c1ccc(O)cc1
- MIC [1]: 11.5 µM (≈ 5.03 µg/mL)
- MFC [2]: 22.9 µM (≈ 10 µg/mL)
- MBC [3]: 68.7 µM (≈ 30.1 µg/mL)
- MIC [4]: 22.9 µM (≈ 10 µg/mL)
- MIC [5]: 22.9 µM (≈ 10 µg/mL)
- MIC [6]: 17.2 µM (≈ 7.53 µg/mL)
- MIC [7]: 11.5 µM (≈ 5.03 µg/mL)
- MFC [8]: 22.9 µM (≈ 10 µg/mL)
- MBC [9]: 45.8 µM (≈ 20 µg/mL)
- MIC [10]: 17.2 µM (≈ 7.53 µg/mL)
- MFC [11]: 22.9 µM (≈ 10 µg/mL)
- MBC [12]: 45.8 µM (≈ 20 µg/mL)
- MIC [13]: 11.5 µM (≈ 5.03 µg/mL)
- MIC [14]: 45.8 µM (≈ 20 µg/mL)
- MFC [15]: 22.9 µM (≈ 10 µg/mL)
- MIC [16]: 22.9 µM (≈ 10 µg/mL)
- MBC [17]: 17.2 µM (≈ 7.53 µg/mL)
- MFC [18]: 22.9 µM (≈ 10 µg/mL)
- MFC [19]: 22.9 µM (≈ 10 µg/mL)
- MBC [20]: 45.8 µM (≈ 20 µg/mL)
- MIC [21]: 22.9 µM (≈ 10 µg/mL)
- MFC [22]: 22.9 µM (≈ 10 µg/mL)
- MBC [23]: 22.9 µM (≈ 10 µg/mL)
- MIC [24]: 11.5 µM (≈ 5.03 µg/mL)
- MBC [25]: 45.8 µM (≈ 20 µg/mL)
- MFC [26]: 22.9 µM (≈ 10 µg/mL)
- MIC [27]: 17.2 µM (≈ 7.53 µg/mL)
- MIC [28]: 11.5 µM (≈ 5.03 µg/mL)
- MIC [29]: 17.2 µM (≈ 7.53 µg/mL)
- MIC [30]: 17.2 µM (≈ 7.53 µg/mL)
- MBC [31]: 45.8 µM (≈ 20 µg/mL)
- MIC [32]: 11.5 µM (≈ 5.03 µg/mL)

Source: ChEMBL document CHEMBL1157665, “Novel 4-thiazolidinone derivatives as potential antifungal and antibacterial drugs” (2010)
